GSIS activator – primary screen for activators of insulin secretion dependent on glucose, INS-1E cells, GLuc reporter luminescence | INS-1E GLuc reporter insulin secretion, 2-3 h | activation, % at 16.6 µM | 0.61% of 370,000 active;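 active means lowest replicate activation of at least 40%, so every replicate reaches that level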;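 further: 0% = median of neutral control wells and 100% = median of IBMX positive control wells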
S100A4 inh HTS – blocks human S100A4 binding to myosin IIA peptide; 0.14% of 360,000 active; S100A4/TAMRA-MyoIIA peptide fluorescence polarization; inhibition, % at 10.7 µM;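 active means mean inhibition of at least 70% across replicates, with every replicate also reaching that level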
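Compound dosing: one dose per compound; test system: human S100A4 monomer with TAMRA-labelled myosin IIA peptide; probe or stimulus: TAMRA-labelled myosin IIA heavy-chain peptide probe, 5 nM; medium: HEPES buffer with Ca2+, pH 7.2; schedule: 5 min incubation before reading; benchmarks: neutral control DMSO, positive control TFP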
RAD52 anneal inh – inhibitors of human RAD52 DNA annealing; P43351; recombinant RAD52 DNA annealing, FRET fluorescence; inhibition, % at 18.7 µM; 0.46% of 360,000 active;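 active means every replicate showing at least 50% inhibition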
Target sequence (P43351 whole entry, looked up): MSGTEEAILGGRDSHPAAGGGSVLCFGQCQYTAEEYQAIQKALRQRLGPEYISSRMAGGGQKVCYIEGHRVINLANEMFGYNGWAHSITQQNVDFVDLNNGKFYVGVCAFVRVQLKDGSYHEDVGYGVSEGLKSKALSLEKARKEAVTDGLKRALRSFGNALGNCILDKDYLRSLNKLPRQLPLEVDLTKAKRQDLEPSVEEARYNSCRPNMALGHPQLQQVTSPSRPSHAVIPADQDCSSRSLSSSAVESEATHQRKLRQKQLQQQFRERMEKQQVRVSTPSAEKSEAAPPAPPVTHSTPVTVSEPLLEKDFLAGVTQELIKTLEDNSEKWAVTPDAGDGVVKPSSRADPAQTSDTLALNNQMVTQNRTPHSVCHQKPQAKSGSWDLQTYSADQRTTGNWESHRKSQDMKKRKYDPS
RAD54 inh – blocks human RAD54 Holliday junction branch migration | FAM/BHQ fluorescence | inhibition, % at 10.4 µM | 0.14% of 360,000 active;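 active means mean normalized replicate activity at least 40 and at least half of replicates scoring 40 or more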;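 further: 0% = median of neutral control wells and 100% = median of positive control wells; inhibitors cause a drop in the FAM fluorescence signal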
MLL AF4-AF9 inh – blocks AF4 peptide binding to human AF9. P42568. AlphaScreen, biotin-AF4 peptide binding to FLAG-AF9. inhibition, % at 10 µM. 0.47% of 350,000 active. AID 651704;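 active means every replicate reaching a set inhibition limit, whatever the replicate mean, cut at about 25% in these data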;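 further: 0% = plate neutral control median and 100% = total signal loss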
RAD52 DNA ctr – counter-screen for RAD52 inhibitors: DNA binding compounds. shares compounds with RAD52 anneal inh. Salmon sperm DNA/acridine orange FP displacement. AC50, µM. 8% of 1,000 active;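 active means fitted half-maximal concentration for signal loss at or below twice the highest dose tested, in every separate run, actives reach about 64 µM in these data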
Active calls of the source: *; ! = a repeat was not active. The list is not random: actives were taken first. Their share in the collection is about 1.3%.

What do the screens show for `NC(=NCc1ccc2c(c1)OCO2)NC(=O)c1ccccc1`?
GSIS activator: -10; S100A4 inh HTS: 0; RAD52 anneal inh: 51*; MLL AF4-AF9 inh: 3; RAD52 DNA ctr: inactive

Results for CN1C(=O)c2cc(NC(=O)Nc3ccccc3F)ccc2OC[C@H]2O[C@@H](CC(=O)O)CC[C@@H]21 ?
GSIS activator: 19; RAD54 inh: 0

How did CCN1CCN(Cc2ccc(NC(=O)c3cc(NC(=O)c4cc5cccc(OC)c5o4)cc(OC)c3)cc2C(F)(F)F)CC1 do in these assays?
GSIS activator: 12; S100A4 inh HTS: 4; RAD52 anneal inh: 94*!; RAD54 inh: -1; MLL AF4-AF9 inh: 6; RAD52 DNA ctr: inactive

Results for CN(C)c1nc(N)c(C(=O)N=C(N)N)nc1Cl ?
S100A4 inh HTS: 4; RAD52 anneal inh: 88*; RAD54 inh: 41; MLL AF4-AF9 inh: 3; RAD52 DNA ctr: inactive

How did COc1ccc(-c2cc(C(=O)OCC(=O)NC3CC3)c3ccccc3n2)cc1 do in these assays?
GSIS activator: 44; S100A4 inh HTS: 0; RAD52 anneal inh: -7; RAD54 inh: -6; MLL AF4-AF9 inh: 1

How did O=C1c2ccccc2C(=O)c2c(NCc3cccnc3)cccc21 do in these assays?
RAD54 inh: -34

How did C[C@@H]1CN([C@@H](C)CO)C(=O)c2cc(C#CCc3ccccc3)cnc2O[C@@H]1CN(C)C(=O)C1CCC1 do in these assays?
GSIS activator: 29; S100A4 inh HTS: 69; RAD52 anneal inh: 8; RAD54 inh: 3; MLL AF4-AF9 inh: 0

What do the screens show for `CN(C)CCN(C(=O)c1ccc2c(c1)CCCC2)c1nc2cc3c(cc2s1)OCCO3`?
GSIS activator: -51; S100A4 inh HTS: 0; RAD52 anneal inh: 72*; RAD54 inh: 4; MLL AF4-AF9 inh: 37*; RAD52 DNA ctr: inactive

What do the screens show for `C[C@H](CO)N1C[C@H](C)[C@@H](CN(C)S(C)(=O)=O)Oc2ncc(C#Cc3ccc(F)cc3)cc2C1=O`?
GSIS activator: -8; S100A4 inh HTS: 12; RAD52 anneal inh: -8; RAD54 inh: -16; MLL AF4-AF9 inh: 3

What do the screens show for `COc1ccc2c3c([nH]c2c1)[C@H](CO)N(C(=O)Nc1cccc(F)c1)CC31CCN(CC2CC2)CC1`?
GSIS activator: -3; S100A4 inh HTS: -3; RAD52 anneal inh: 25; MLL AF4-AF9 inh: 12

What do the screens show for `OC(COc1ccc(Br)cc1)CN1CCC(Cc2ccccc2)CC1` (centres undefined)?
GSIS activator: -28; S100A4 inh HTS: -2; RAD52 anneal inh: 17; RAD54 inh: -11; MLL AF4-AF9 inh: -4

How did Cc1cc(C)nc(Nc2n[nH]c(COc3ccccc3)n2)n1 do in these assays?
RAD54 inh: 6

How did CC(=O)Nc1ccc(NC2=C(Cl)C(=O)c3ccccc3C2=O)cc1 do in these assays?
GSIS activator: -3; S100A4 inh HTS: -4; RAD52 anneal inh: -11; MLL AF4-AF9 inh: -3

What do the screens show for `CCN(CC)CCCNc1nc2ccccc2c2nc(-c3ccncc3)nn12`?
GSIS activator: -3; S100A4 inh HTS: -33; RAD52 anneal inh: -80; RAD54 inh: 109*; MLL AF4-AF9 inh: 2; RAD52 DNA ctr: 46µM*

What do the screens show for `CC(=O)OCC(=O)C1CCC2C3CC=C4CC(O)CCC4(C)C3CCC12C` (centres undefined)?
S100A4 inh HTS: 2; RAD52 anneal inh: -4; RAD54 inh: 0; MLL AF4-AF9 inh: -2

Results for NC(N)=N/N=C(\N=Nc1ccccc1)c1ccc(Cl)cc1 ?
GSIS activator: 213; S100A4 inh HTS: 2; RAD52 anneal inh: 74*; MLL AF4-AF9 inh: 35*; RAD52 DNA ctr: inactive

What do the screens show for `C[C@H]1CN([C@@H](C)CO)S(=O)(=O)c2ccc(-c3cccc(C#N)c3)cc2O[C@H]1CN(C)Cc1ccccn1`?
GSIS activator: -9; S100A4 inh HTS: 11; RAD52 anneal inh: -7; RAD54 inh: 2; MLL AF4-AF9 inh: 1

What do the screens show for `O=[N+]([O-])c1ccc(CS(=O)c2ccccc2)cc1` (centres undefined)?
S100A4 inh HTS: 2; RAD52 anneal inh: 0; MLL AF4-AF9 inh: -1

Screening results as filed in PubChem.
